# Thrombin inh: inhibitors of human thrombin | alpha-thrombin, Boc-VPR-AMC fluorogenic substrate cleavage | AID 1046 | P00734 | inhibition, % at 5 µM | actives 0.26% (n = 220,000);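 active = inhibition at or above 40%; inactive = inhibition below 40%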;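 note: 0% = enzyme with no compound and 100% = wells without enzyme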
#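 Material: human alpha-thrombin protein; Also added: Boc-VPR-AMC substrate, 15 µM final; Timing: enzyme reaction carried out at room temperature; Signal: fluorescence, ex 355 nm, em 460 nm; Measure: % inhibition of thrombin; Controls: enzyme without compound as high, wells lacking enzyme as low.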
# hK5 inh: kallikrein 5 (human) inhibition; Q9Y337; recombinant hK5, fluorogenic AMC substrate cleavage; inhibition, % at 5 µM; actives 0.59% (n = 210,000);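 active = inhibition of 40% or more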;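 note: 0% = enzyme controls without compound and 100% = no-enzyme blanks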
# Furin inhibitor: human furin inhibition; P09958; purified furin, fluorogenic substrate cleavage; inhibition, % at 20 µM or 30 µM; actives 0.061% (n = 220,000); AID 463115; in the data active = inhibition above about 25%
# FXIIa inh 1536: inhibitors of human coagulation factor XIIa. AID 800. actives 0.3% (n = 220,000). purified FXIIa, Boc-QGR-AMC fluorogenic substrate, 2 h. inhibition, % at 5 µM; in the data active = inhibition above about 40%;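 note: 0% = enzyme with no compound and 100% = blank without enzyme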
# Target sequence (P00748 20-372 limits assumed): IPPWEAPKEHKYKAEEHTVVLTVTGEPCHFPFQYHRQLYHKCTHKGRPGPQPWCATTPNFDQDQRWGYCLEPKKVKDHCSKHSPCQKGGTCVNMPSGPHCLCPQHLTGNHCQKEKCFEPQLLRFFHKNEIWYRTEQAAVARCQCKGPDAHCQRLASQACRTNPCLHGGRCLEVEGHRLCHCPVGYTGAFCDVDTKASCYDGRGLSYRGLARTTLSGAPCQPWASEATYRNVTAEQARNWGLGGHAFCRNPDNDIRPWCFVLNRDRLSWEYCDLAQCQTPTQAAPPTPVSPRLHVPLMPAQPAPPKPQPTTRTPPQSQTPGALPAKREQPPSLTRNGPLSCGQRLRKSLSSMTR
# Target sequence (P00748 373-615 limits assumed): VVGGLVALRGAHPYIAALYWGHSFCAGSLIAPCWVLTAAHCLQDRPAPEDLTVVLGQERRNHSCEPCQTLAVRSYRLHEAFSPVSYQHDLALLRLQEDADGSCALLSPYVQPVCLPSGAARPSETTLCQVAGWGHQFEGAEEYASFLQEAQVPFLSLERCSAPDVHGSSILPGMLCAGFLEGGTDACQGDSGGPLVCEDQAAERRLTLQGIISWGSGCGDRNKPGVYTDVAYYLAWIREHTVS
# FXIa inh 1536: factor XIa (human) inhibition. P03951. purified FXIa, Boc-Glu-Ala-Arg-AMC fluorogenic substrate. inhibition, % at 5 µM. actives 0.14% (n = 220,000). AID 798;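 active = inhibition of at least 40%; inactive = inhibition below 40%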;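 note: fluorescence of freed AMC excited at 355 nm; 0% = enzyme without compound and 100% = no enzyme blank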
# * marks the source's active call; other numbers are inactive results; . = no result shown. Rows were chosen to be rich in hits. Some 1.1% of all compounds tested hit in one or more screens of this group.
SMILES,Thrombin inh,hK5 inh,Furin inhibitor,FXIIa inh 1536,FXIa inh 1536
COc1ccc(CSc2nc(C)cc(C)c2S(C)(=O)=O)cc1,9,34,-4,28,41*
CCc1nnc(NC(=O)CCC(=O)N2CCN(CCOc3ccc(C)cc3)CC2)s1,13,22,-13,42*,15
COc1ccc2oc(C(=O)c3ccccc3)c(N)c2c1,26,49*,-12,28,15
Cc1ccc(-c2csc(NC(=O)c3ccc(S(=O)(=O)N4CCc5ccccc54)cc3)n2)cc1,-1,-9,-1,26,21
Cc1ccccc1NC(=O)c1ccc(NC(=O)C2CC(=O)OC23CCCCC3)cc1 (stereo not given),64*,15,-11,17,31
Cc1c(C#N)c(O)n(C)c(=O)c1N=Nc1ccc(S(N)(=O)=O)cc1,57*,25,-1,29,25
O=C(CN(C(=O)c1ccccc1Cl)C1CCCCC1)Nc1ccc(Cl)c([N+](=O)[O-])c1,0,1,-19,70*,5
COC(=O)c1[nH]c2cc(C)ccc2c1NC(=O)CN1CCc2cc(OC)c(OC)cc2C1,4,97*,-17,-1,-8
Cc1ccc(NC(=O)CN(C)C(=O)CCC(=O)c2cccs2)cc1,47*,14,-14,-3,7
CCCCCN1C=CC=C/C1=C\C=C(C#N)C#N,-3,-7,-13,6,6
O=C(COC(=O)c1n[nH]c2ccccc12)Nc1cccc(S(=O)(=O)N2CCOCC2)c1,65*,-20,-11,0,11
Cc1ccc(-c2c(C)sc(NC(=O)C3C4CCC(O4)C3C(=O)O)c2C(=O)OC(C)C)cc1 (stereo not given),3,107*,-15,-3,-7
O=C1C=C(Nc2ccc(Cl)cc2Cl)CC(c2ccco2)C1 (stereo not given),-1,8,-36,10,-3
Cc1cccc(Nc2nc(N)nc(CCl)n2)c1,49*,33,-2,19,30
Cc1ccc(-n2c(=O)c3ccccc3n(CC(=O)C(C)(C)C)c2=O)cc1,9,46*,-6,26,28
Cc1cccc2c1N(C)C(=O)C2=O,-14,-3,-12,7,1
Cc1nn(C(C)(C)C)c(N)c1-c1ccccc1,-3,-7,-19,11,6
CCCNC(=O)C1CN(S(=O)(=O)c2ccccc2)CCN1S(=O)(=O)c1ccccc1 (stereo not given),1,-9,-23,9,-13
COc1cc2c(cc1OC)CN(S(C)(=O)=O)CC2,3,-2,-6,17,8
Cc1ccc(C(=O)N2CCOCC2)c(F)c1F,1,13,-14,7,-4
Cn1c(CN2CCCCC2)nc2cc(NS(=O)(=O)c3ccc(Cl)cc3)ccc21,76*,3,-16,17,5
CCN1CCN(C(=O)CSc2cc(=O)n(CC)c3ccccc23)CC1,1,5,-13,6,-3
COc1ccc(S(=O)(=O)CCc2nnc(NC(=O)c3cccs3)s2)cc1,77*,1,-15,22,0
N/C(COc1cccc(C(F)(F)F)c1)=N\NC(=O)c1cccnc1Oc1ccccc1,-2,-2,-18,8,-6
O=C(CSc1ncccn1)N/N=C/c1cccc(OC2CSC2)c1,8,16,-3,17,68*
SMILES,Thrombin inh,hK5 inh,Furin inhibitor,FXIIa inh 1536,FXIa inh 1536
CCCCCCN1C=CC=C/C1=C/C=C(C#N)C#N,5,-6,30*,15,7
CNS(=O)(=O)c1cccc(C(=O)OCc2cc(Cl)cc3c2OCOC3)c1,-1,-6,-26,-10,2
COCC(=O)n1nc(-c2ccc(Cl)cc2)nc1NCc1ccc(F)cc1,51*,-9,-12,12,1
COCCNC(=O)C(C)OC(=O)c1cc2sccc2n1C (stereo not given),1,6,-11,16,2
O=C1CCC(=O)N1CC(=O)N(c1ccccc1)c1ccccc1,8,7,4,11,6
Cc1cc(C)n2nc(S(=O)(=O)N(C)c3ccccc3)nc2n1,23,55*,-8,31,18
COc1cccc(N2C(=O)CC(NNc3nc4ccccc4s3)C2=O)c1 (stereo not given),19,40*,-4,14,18
Cc1nn(C(C)C(=O)NCC2CCCO2)c(=O)c2cc3occc3n12 (stereo not given),11,43*,-19,3,7
CCOC(=O)C1(Cc2cccc(F)c2)CCN(C(=O)Cn2cnnn2)CC1,20,26,0,45*,19
COc1cc(OC)cc(-c2nnc(SCC(=O)Nc3cc(C)on3)o2)c1,.,.,-18,.,.
COc1cccc(/C=N/NC(=O)c2ccccc2N(Cc2ccccc2)S(=O)(=O)c2ccccc2)c1OC,-2,2,-10,-13,-1
O=C(/C=C/c1ccccc1)N1CCC[C@H]1CO,1,-4,-26,10,3
CC1CCCCC1NC(=O)c1cc2ccccc2o1 (stereo not given),-8,-15,-8,0,0
COc1ccc(C(=O)O)cc1S(N)(=O)=O,-2,-4,-6,5,-5
Cc1ccc(NC(=O)Cc2ncc(C(F)(F)F)cc2Cl)cc1Cl,1,57*,-12,8,-2
COc1ccc2c(c1)-c1nc(NC(=O)c3cccs3)sc1CC2,4,-14,-5,22,49*
CCOc1ccccc1NC(=S)N1CCC(NC(=O)C(C)(C)C)CC1,-8,4,-17,10,-3
NC(=O)C1(N2CCCCC2)CCN(Cc2ccc(Br)cc2)CC1,-5,1,-19,6,2
Cc1noc(C)c1COc1ccc(C(=O)Nc2ccccc2)cc1,-11,4,-30,8,-3
CCC(=O)n1nc(-c2cccnc2)nc1NCc1cccs1,100*,2,-23,11,2
O=c1[nH]nc(Cc2ccc(Cl)cc2)c2ccccc12,21,54*,-5,5,0
CC(=O)c1ccc(Nc2cc(C)nc3c(C)cc(C)cc23)cc1,11,44*,7,31,26
CN1CCN(C(=O)c2ccc(C(F)(F)F)cc2)CC1,25,46*,-9,24,28
O=C(O)/C=C/c1cn(-c2ncc(C(F)(F)F)cc2Cl)c2ccccc12,5,-3,-21,15,5
CCN(C(=O)Cc1cccs1)c1nnc(-c2cccnc2)s1,14,44*,-23,6,-5
CCOc1ccccc1NC(=S)NCc1ccco1,17,45*,-18,18,-2
COc1ccc(N2C(=O)C(CC(=O)Nc3ccccc3)N(CCc3ccc(OC)c(OC)c3)C2=O)cc1 (stereo not given),-4,0,-21,8,2
CCOc1ccccc1N1CCN(CC(=O)NCCc2ccc(S(N)(=O)=O)cc2)CC1,-13,1,-16,3,-2
Cc1cccc(C)c1NC(=O)c1cn(-c2ccccc2)nc1-c1ccccc1,-2,-9,-28,14,4

# Screening results (PubChem BioAssay)
